Measurements from different studies.
Protocols differ between the studies behind these lines.
Target: Serine/threonine-protein kinase D3 (PRKD3, Homo sapiens, UniProt O94806)
One construct used (O94806 1-890): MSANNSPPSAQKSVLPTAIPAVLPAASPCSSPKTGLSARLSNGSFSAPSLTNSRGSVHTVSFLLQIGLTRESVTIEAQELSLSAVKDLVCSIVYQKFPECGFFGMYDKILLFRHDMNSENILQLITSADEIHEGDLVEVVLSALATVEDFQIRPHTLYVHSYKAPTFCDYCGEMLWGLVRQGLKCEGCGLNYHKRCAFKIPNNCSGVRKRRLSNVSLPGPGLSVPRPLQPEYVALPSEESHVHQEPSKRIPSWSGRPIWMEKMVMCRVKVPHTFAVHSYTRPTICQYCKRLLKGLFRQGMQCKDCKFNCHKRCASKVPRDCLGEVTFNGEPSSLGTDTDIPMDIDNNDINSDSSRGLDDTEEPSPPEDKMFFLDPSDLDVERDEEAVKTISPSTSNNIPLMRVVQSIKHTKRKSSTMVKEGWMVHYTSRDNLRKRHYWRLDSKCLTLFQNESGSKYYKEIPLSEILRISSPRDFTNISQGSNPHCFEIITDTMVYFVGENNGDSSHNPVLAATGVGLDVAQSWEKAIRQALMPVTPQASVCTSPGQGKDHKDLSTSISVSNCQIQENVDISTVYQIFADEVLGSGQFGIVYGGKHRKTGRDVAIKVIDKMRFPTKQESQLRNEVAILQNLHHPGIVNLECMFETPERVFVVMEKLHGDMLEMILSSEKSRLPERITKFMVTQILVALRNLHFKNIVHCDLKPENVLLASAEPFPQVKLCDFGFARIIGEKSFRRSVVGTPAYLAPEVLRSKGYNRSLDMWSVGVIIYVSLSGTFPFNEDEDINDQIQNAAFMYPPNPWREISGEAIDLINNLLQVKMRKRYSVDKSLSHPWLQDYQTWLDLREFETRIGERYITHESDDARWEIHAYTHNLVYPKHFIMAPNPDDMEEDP

COc1cc2ncnc(Nc3ccc(Oc4ccccc4)c(C)c3C)c2cc1OC
inhibition (enzyme activity; inhibitor; 1 µM): 8%

CC(C)(O)c1cncc(-c2nc3ccc(F)cc3n2C2CC2)c1
remaining binding (cell-free assay; competition with immobilised ligand; 1 µM): 100%

CNc1cc(Oc2cc(C(=O)Nc3cc(N4CCN(C)CC4)cc(C(F)(F)F)c3)ccc2C)ncn1
inhibition (target engagement in cells; inhibitor; chemoproteomics; Huh-7; 1 µM): -19.8%

CC1(C)NC(=O)c2[nH]c3c(Cl)c(Cl)ccc3c2C1C#N (centres unmarked)
ΔTm (thermal stability; DSF; 10 µM): 0.8 °C

O=C1Nc2ccc(Cl)cc2C1=Cc1cc(Cl)c(O)c(Cl)c1
remaining signal (cell-free assay; 0.5 µM): 80.7%

N#CC1c2c([nH]c3c(Cl)c(Cl)ccc23)C(=O)NC12CCCCC2 (racemic)
ΔTm (thermal stability; DSF; 10 µM): 0.9 °C

CCCCNc1ncc2c(-c3ccc(F)cc3)nn(C[C@H]3CC[C@H](N)CC3)c2n1
inhibition (target engagement in cells; inhibitor; chemoproteomics; 20 mM): 48.7%

CNc1cccc2cc(C(=O)Nc3ccc(C(=O)O)cc3)c(=O)[nH]c12
inhibition (enzyme activity; inhibitor; 10 µM): -1%

Cn1c2c(Cl)c(Cl)ccc2c2cc(N)[nH]c(=O)c21
ΔTm (thermal stability; DSF; 10 µM): 1 °C

COc1cccc2c(NCc3ccccc3)nc(-n3c(N)nc4ccccc43)nc12
inhibition (target engagement in cells; inhibitor; chemoproteomics; 20 mM): -8.9%

O=C(Nc1ccc(Oc2ccc(F)cc2)cc1)N1CCc2ncccc2[C@H]1c1ccc(F)cc1
remaining binding (cell-free assay; competition with immobilised ligand; 1 µM): 98%

COc1cc2ncnc(Nc3ccc(F)c(Cl)c3)c2cc1OCCCN1CCOCC1
remaining signal (cell-free assay; 0.5 µM): 76.3%

Cc1nc(N2CC[C@@H](O)C2)ncc1-c1cc(C(F)(F)F)cc2[nH]ncc12
remaining binding (binding; competition with immobilised ligand; 1 µM): 100%

COc1cc(Cl)c(C(=O)N[C@@H](CN[C@H]2CC[C@@H](N)CC2)Cc2ccc(C#N)cc2)cc1-c1ccc(CN[C@H](C)c2ccc(C)cc2)o1
remaining activity (enzyme activity; inhibitor; 1 µM): 93%

Cn1c2c(c3ccc(Cl)c(Cl)c31)C(C#N)C1(CCNCC1)NC2=O (racemic)
ΔTm (thermal stability; DSF; 10 µM): 2.9 °C

CCCCN(CCCC)C(=O)CN1C[C@@H](c2cc(OC)c3c(c2)OCO3)[C@H](C(=O)O)[C@H]1CC(C)(C)CCC
remaining binding (cell-free assay; competition with immobilised ligand; 1 µM): 100%

CC(C)(C)c1nc2c(s1)c1nc(N)ncc1c1ccc(NS(=O)(=O)c3c(F)cccc3F)c(F)c12
remaining activity (enzyme activity; inhibitor; radiometric; 1 µM): 98%

O=C(O)c1cc(-c2ccc(C3CCNCC3)cc2)c2ccc(-c3ccc(C(F)(F)F)cc3)cc2c1
remaining binding (cell-free assay; competition with immobilised ligand; 1 µM): 100%

CC/C(=N\NC(=O)NCc1cccc(O)c1)c1ccc(O)c(C)c1O
inhibition (enzyme activity; inhibitor; 0.1 µM): 2.2%

CNC(=O)Nc1ccc2c(c1)CC[C@@]21OC(=O)N(CC(=O)N(Cc2ccc(F)cc2)[C@@H](C)C(F)(F)F)C1=O
remaining binding (cell-free assay; competition with immobilised ligand; 1 µM): 100%

O=C1NC(=O)c2cc(Nc3ccc(F)cc3)c(Nc3ccc(F)cc3)cc21
remaining signal (cell-free assay; 0.5 µM): 96.7%

CO[C@@H](C)c1c(Nc2ccc([C@@H](N(C)C(=O)C3CCS(=O)(=O)CC3)C(F)(F)F)cc2)cnc2cc(Cl)nn12
remaining binding (cell-free assay; competition with immobilised ligand; 1 µM): 93%

Cc1sc(C(=O)NC2COC2)cc1-n1cc(NC(=O)Nc2c(F)cccc2Cl)cn1
remaining activity (enzyme activity; inhibitor; 10 µM): 105%
